Bioassay records as filed in PubChem BioAssay.
Compounds with a hit are over-represented: about 3.8% of the library has one in this group of screens.
KCNQ1 pot: potentiators or activators of human KCNQ1 potassium channel | AID 2648 | CHO-K1 KCNQ1, thallium flux FluxOR fluorescence; active compounds read high | B-score at 10 µM | actives 0.35% (n = 310,000) | P51787;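 active means fluorescence ratio B-score, a plate-corrected score, at least three library SD, with initial intensity B-score within 5 SD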
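System: CHO-K1 cells stably expressing KCNQ1 / Medium: assay buffer for compound exposure, DMSO matched across wells / Reagent: thallium- and potassium-containing depolarizing buffer / Compound: one concentration, matched DMSO / Incubation: 20 min compound pretreatment at room temperature / Measured by: kinetic FluxOR fluorescence, 10 s baseline plus 110 s post-stimulus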
Kir21 inh: Kir2.1 (mouse) channel inhibition; P35561; B-score at 10 µM; AID 1672; HEK293-Kir2.1, FluxOR thallium flux fluorescence; active compounds read low; actives 0.85% (n = 310,000);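 active means fluorescence ratio B-score at or below minus 3 SD of library scores, with starting-brightness B-score within 2 SD, cut at about -4.2 in these data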;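 further: channel flux triggered by added potassium and thallium sulfate stimulus; B-score of peak minus minimum fluorescence over baseline after thallium stimulus; more negative B-score means stronger Kir2.1 block with less thallium influx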
KCNQ1 inh: human KCNQ1 channel inhibition | P51787 | CHO-K1 KCNQ1, FluxOR thallium flux fluorescence; active compounds read high | B-score at 10 µM | actives 1.3% (n = 310,000);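 active means compounds whose thallium flux B-score, printed positive for inhibition, exceeds three library SD while starting fluorescence stays within three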;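 further: channel opened by potassium depolarization with thallium stimulus after 20 min compound exposure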
KCNK3 block: human KCNK3 channel inhibition, primary screen | O14649 | CHO-KCNK3 thallium flux, FluxOR fluorescence; active compounds read low | B-score at 10 µM | actives 0.84% (n = 340,000) | AID 602410;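 active means B-score under library mean minus 4 SD, starting fluorescence ratio at most library mean plus 5 SD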;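 further: more negative B-score means stronger inhibition of thallium flux through KCNK3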
KCNK9 inh: blocks the human KCNK9 two-pore domain potassium channel; Q9NPC2; HEK293 KCNK9, FluxOR thallium flux fluorescence; active compounds read low; B-score at 10 µM; actives 1.2% (n = 310,000); AID 488922;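 active means ratio B-score over 3 SD below the library mean, with starting fluorescence within 5 SD of its mean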;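 further: negative B-score means less thallium flux so channel inhibition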
Target sequence (Q9NPC2 whole entry, looked up, the tested form may be a part): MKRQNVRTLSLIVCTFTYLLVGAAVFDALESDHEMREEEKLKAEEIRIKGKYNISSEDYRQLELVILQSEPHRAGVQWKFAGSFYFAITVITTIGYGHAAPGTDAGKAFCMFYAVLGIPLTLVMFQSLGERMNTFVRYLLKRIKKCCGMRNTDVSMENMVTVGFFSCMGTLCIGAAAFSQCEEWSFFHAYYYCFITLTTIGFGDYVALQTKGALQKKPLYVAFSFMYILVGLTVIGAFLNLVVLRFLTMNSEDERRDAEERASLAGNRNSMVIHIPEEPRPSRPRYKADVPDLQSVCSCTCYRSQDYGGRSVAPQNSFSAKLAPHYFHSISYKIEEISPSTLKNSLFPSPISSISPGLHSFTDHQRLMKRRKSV
hERG rescue: hERG (human) protection from proarrhythmic block; activation (rescue from dofetilide block), less the hit threshold, % at 10 µM; Q12809; AID 1511; actives 0.51% (n = 310,000); CHO-hERG, FluxOR thallium flux, dofetilide IC70 present;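 active means activation above the mean of controls blocked by dofetilide plus 5 SD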;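 further: thallium influx through hERG after potassium depolarization seen as dye fluorescence rise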
KCNK9 block conf: confirmation of human KCNK9 potassium channel inhibitors; shares compounds with KCNK9 inh; HEK293 KCNK9 cells, FluxOR thallium flux fluorescence; inhibition, % at 10 µM; actives 43% (n = 4,900);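 active means thallium signal inhibited by more than 5 SD of the compound-free buffer control wells, on both duplicate plates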;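 further: 0% = assay buffer control wells without compound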
Kir2-1 spec: selectivity of KCNK9 modulators against mouse Kir2.1 | shares compounds with KCNK9 inh | Kir2.1 cells, FluxOR thallium flux fluorescence | inhibition, % at 10 µM | actives 4% (n = 4,900);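 active means thallium signal drop more than 5 SD beyond the mean of the no-compound control wells, seen in both duplicate plates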;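 further: signal is fluorescence rise after thallium addition divided by baseline fluorescence; plate controls were assay buffer only for no effect and full block by chlorpromazine control for full effect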
KCNK9 uninduced: second counter-screen for KCNK9 modulators: effect in non-induced cells. shares compounds with KCNK9 inh. non-induced KCNK9-HEK293, FluxOR thallium flux. inhibition, % at 10 µM. actives 40% (n = 4,900);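 active means thallium signal drop beyond 5 SD of the untreated control mean, on both duplicate plates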;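 further: plate controls were buffer only IC0 wells for no effect and SID17386958 at its maximal inhibitory level for full effect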
Active calls of the source: *; i = inactive; · = not tested or not shown.

SMILES	KCNQ1 pot	Kir21 inh	KCNQ1 inh	KCNK3 block	KCNK9 inh	hERG rescue	KCNK9 block conf	Kir2-1 spec	KCNK9 uninduced
CC(=O)c1ccc(NC(=S)Nc2cccc3cnccc23)cc1	i	-0.02	i	i	i	-18	·	·	·
CC(=O)Nc1ccccc1C(=O)C(=O)Nc1cccc(C(=O)NCc2ccccc2)c1	i	0.01	i	i	i	-11	·	·	·
Cc1ccc2cc(C)c(N3CCN(c4ccccn4)CC3)nc2c1	i	-0.15	i	i	i	-9	i	i	26%*
Cc1sc2nc3c(C(=O)N4CCCC4)cc(C(=O)c4ccccc4O)cn3c(=O)c2c1C	i	0.45	i	i	i	-10	·	·	·
Cc1[nH]c2c(ccc3cccnc32)c1C	i	-0.29	i	i	i	-9	·	·	·
O=C(N/N=C/c1ccc([N+](=O)[O-])o1)c1cn(-c2ccccc2)nc1-c1ccccc1	i	-0.15	i	i	i	-2	·	·	·
CC(C)Cn1c(/C=N/Nc2nc3ccccc3[nH]2)nc2ccccc21	i	-1.5	11*	i	i	-4	27%*	i	i
COc1ccc(NC(=O)c2ccc3c(c2)C(=O)N(CC2CCCO2)C3=O)cc1O (configuration not stated)	i	0.29	i	i	i	-11	·	·	·
CCc1ccc2[nH]c(=O)c(CN(CCCN3CCOCC3)C(=O)Nc3ccc(Cl)cc3)cc2c1	i	0.18	i	i	i	-23	·	·	·
CNc1nc(OCC(F)(F)F)nc(OCC(F)(F)F)n1	i	0.25	i	i	i	-5	·	·	·
CCOC(=O)Cn1c(=O)cc(C)c2cccc(C)c21	i	-1.3	i	i	i	-15	i	i	i
CCN(CC)c1ccc(CNc2ccc(Br)cn2)cc1	i	0.85	i	i	i	-7	i	i	i
COc1cccc(NC(=S)N(CCCN2CCN(C)CC2)Cc2ccco2)c1	i	-0.24	i	i	i	-10	·	·	·
N#Cc1ccc(-c2ccc(Cl)cc2)nc1SCC(=O)c1cccc(Cl)c1	i	0.93	i	i	i	-5	·	·	·
O=C(N/N=C/c1cccs1)c1cccc(NC(=O)c2ccccc2Cl)c1	i	0.35	i	i	-9.4*	-19	i	i	i
CCN1CCN(c2nnc(-c3ccc(F)cc3)c3ccccc23)CC1	i	-2.7	i	i	i	-6	·	·	·
CCC(=O)N1c2ccccc2[C@@H](N(C(C)=O)c2ccccc2)C[C@H]1C	i	-1.1	i	i	i	-8	·	·	·
Cc1nnc(SCc2ccccc2)nc1-c1ccccc1	i	-0.92	i	i	i	-11	i	i	i
O=C(Nc1nc(-c2cc3ccccc3oc2=O)cs1)c1ccc(Br)o1	i	0.44	i	i	-9.9*	-3	26%*	i	i
COC(=O)CSC(=S)N1CCCC(C)C1 (configuration not stated)	i	0.88	i	i	i	-9	·	·	·
Cc1ccc(S(=O)(=O)N2CCN(S(=O)(=O)c3cccs3)CC2)cc1	i	3.1	i	i	i	-7	·	·	·
CCCCc1nc2cc(C(=O)N3CCC[C@H]3CO)ccc2o1	i	3.1	i	i	i	-6	·	·	·
Cc1ccccc1CN1C(=O)[C@H]2Cc3c([nH]c4ccccc34)C(C)(C)N2C1=O	i	0.8	i	i	i	-3	·	·	·
